Drawing on ChEMBL document CHEMBL1125678, “Quinazolineacetic acids and related analogues as aldose reductase inhibitors” (J Med Chem, 1991), this text covers Lowering and inhibition for eleven compounds.

Assay [1] concerns Rattus norvegicus. The experiment in a line: In vivo inhibition of galactitol accumulation in the diaphragm of rats fed 20% galactose for 4 day at 103 mg/kg/day dose. It is filed as functional. An outline of the steps: (§1)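 Male Sprague-Dawley rats (50–70 g) in groups of six were fed chow with 20% (w/w) galactose. Controls received 20% glucose instead. Test compound was mixed into the diet, and dose was calculated from actual food intake. Rats were killed by decapitation after 4 days. Result is % lowering of tissue galactitol versus galactose-fed controls, as the mean of six animals, compared by Dunnett's multiple comparison.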

The test system of assay [2] is Rattus norvegicus. Kind of assay: In vivo inhibition of galactitol accumulation in the sciatic nerve of rats fed 20% galactose for 4 day at 95 mg/kg/day dose; NS= No Significant inhibition of polyol accumulation. The assay is classed as functional, organism-based.
The target in assay [3] is Aldo-keto reductase family 1 member B1 (Bos taurus) (UniProt P16116). The experiment in a line: In vitro inhibition of aldose reductase in partially purified bovine lens preparation at a concentration of 10e -7M. The procedure, abridged: (§2)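 Enzyme from bovine lens, partially purified by the cited method with the final chromatographic step omitted. DL-Glyceraldehyde was the substrate. Test compounds were run in duplicate at 1×10⁻⁵, 1×10⁻⁶, 1×10⁻⁷ or 4×10⁻⁸ M. Values are % inhibition of enzymatic activity.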

For assay [4] the target is unchanged. The experiment in a line: In vitro inhibition of aldose reductase in partially purified bovine lens preparation at a concentration of 4*10e -8M. An outline of the steps:
as §2

In assay [5] the test system is Rattus norvegicus. The experiment in a line: In vivo inhibition of galactitol accumulation in the sciatic nerve of rats fed 20% galactose for 4 day at 88 mg/kg/day dose; NS = No Significant inhibition of polyol accumulation. The assay is classed as functional, organism-based. The procedure, abridged: as §1
Assay [6] has as its system Rattus norvegicus. The experiment in a line: In vivo inhibition of galactitol accumulation in the diaphragm of rats fed 20% galactose for 4 day at 88 mg/kg/day dose. It is filed as functional, organism-based. An outline of the steps:
as §1

In assay [7] the test system is Rattus norvegicus. The experiment in a line: In vivo inhibition of galactitol accumulation in the sciatic nerve of rats fed 20% galactose for 4 day at 105 mg/kg/day dose; NS = No Significant inhibition of polyol accumulation. The assay is classed as functional, organism-based. An outline of the steps:
as §1

Assay [8] deals with Rattus norvegicus. Kind of assay: In vivo inhibition of galactitol accumulation in the diaphragm of rats fed 20% galactose for 4 day at 105 mg/kg/day dose; NS = No Significant inhibition of polyol accumulation. The assay is classed as functional, organism-based. The procedure, abridged:
as §1

Assay [9] has as its system Rattus norvegicus. The experiment in a line: In vivo inhibition of galactitol accumulation in the diaphragm of rats fed 20% galactose for 4 day at 109 mg/kg/day dose. It is filed as functional. The procedure, abridged:
as §1

Assay [10] deals with Rattus norvegicus. The experiment in a line: In vivo inhibition of galactitol accumulation in the diaphragm of rats fed 20% galactose for 4 day at 77 mg/kg/day dose; NS = No Significant inhibition of polyol accumulation. The assay is classed as functional, organism-based. An outline of the steps: as §1
In assay [11] the target is Aldo-keto reductase family 1 member B1 (Bos taurus) (UniProt P16116). The experiment in a line: in vitro inhibition of Aldose reductase in partially purified bovine lens preparation at a concentration of 10e-6 M.
Assay [12] concerns Rattus norvegicus. Kind of assay: In vivo inhibition of galactitol accumulation in the sciatic nerve of rats fed 20% galactose for 4 day at 77 mg/kg/day dose; NS = No Significant inhibition of polyol accumulation. It is filed as functional, organism-based. An outline of the steps:
as §1

Assay [13] concerns Rattus norvegicus. The experiment in a line: In vivo inhibition of galactitol accumulation in the diaphragm of rats fed 20% galactose for 4 day at 102 mg/kg/day dose. It is filed as functional. The procedure, abridged:
as §1

Assay [14] concerns Rattus norvegicus. Kind of assay: In vivo inhibition of galactitol accumulation in the sciatic nerve of rats fed 20% galactose for 4 day at 102 mg/kg/day dose. It is filed as functional. An outline of the steps:
as §1

Assay [15] relates to Rattus norvegicus. The experiment in a line: In vivo inhibition of galactitol accumulation in the diaphragm of rats fed 20% galactose for 4 day at 91 mg/kg/day dose. It is filed as functional. The procedure, abridged:
as §1

Assay [16] relates to Rattus norvegicus. The experiment in a line: In vivo inhibition of galactitol accumulation in the sciatic nerve of rats fed 20% galactose for 4 day at 91 mg/kg/day dose. It is filed as functional. The procedure, abridged:
as §1

Assay [17] relates to Rattus norvegicus. Kind of assay: In vivo inhibition of galactitol accumulation in the sciatic nerve of rats fed 20% galactose for 4 day at 101 mg/kg/day dose. The assay is classed as functional. The procedure, abridged: as §1
Assay [18] concerns Rattus norvegicus. Kind of assay: In vivo inhibition of galactitol accumulation in the diaphragm of rats fed 20% galactose for 4 day at 101 mg/kg/day dose. It is filed as functional. An outline of the steps: as §1
Assay [19] concerns Rattus norvegicus. Kind of assay: In vivo inhibition of galactitol accumulation in the diaphragm of rats fed 20% galactose for 4 day at 90 mg/kg/day dose. The assay is classed as functional. The procedure, abridged: as §1
The test system of assay [20] is Rattus norvegicus. Kind of assay: In vivo inhibition of galactitol accumulation in the sciatic nerve of rats fed 20% galactose for 4 day at 115 mg/kg/day dose. The assay is classed as functional. An outline of the steps: as §1
Assay [21] relates to Rattus norvegicus. The experiment in a line: In vivo inhibition of galactitol accumulation in the diaphragm of rats fed 20% galactose for 4 day at 115 mg/kg/day dose. It is filed as functional. An outline of the steps: as §1
The target of assay [22] is Aldo-keto reductase family 1 member B1 (Bos taurus) (UniProt P16116). The experiment in a line: In vitro inhibition of Aldose reductase in partially purified bovine lens preparation at a concentration of 10e -7M. An outline of the steps:
as §2

Assay [23] shares this target. Kind of assay: In vitro inhibition of Aldose reductase in partially purified bovine lens preparation at a concentration of 4*10e -8M. An outline of the steps:
as §2

Assay [24] has as its system Rattus norvegicus. The experiment in a line: In vivo inhibition of galactitol accumulation in the sciatic nerve of rats fed 20% galactose for 4 day at 98 mg/kg/day dose; NS = No Significant inhibition of polyol accumulation. The assay is classed as functional, organism-based.
For assay [25], the system named is Rattus norvegicus. Kind of assay: In vivo inhibition of galactitol accumulation in the diaphragm of rats fed 20% galactose for 4 day at 98 mg/Kg/day; NS = No Significant inhibition of polyol accumulation. The assay is classed as functional, organism-based. The procedure, abridged:
as §1

Consider `O=C(O)Cn1c(=O)c2ccc(F)cc2n(Cc2ccc(Br)cc2F)c1=O`, for which the values for the Lowering with Rattus norvegicus [1] and with Rattus norvegicus [2] were 63% and “Not significant”, respectively. Moreover, the inhibition in assay [3] came to 74%; in [4], 53%.
Consider `Cc1sc2c(c1C)c(=O)n(CC(=O)O)c(=O)n2Cc1ccc(Cl)c(Cl)c1`, for which the Lowering result in the assay on Rattus norvegicus [5] and in the assay with Rattus norvegicus [6] was “Not significant” each time. Moreover, the inhibition in assay [3] was found to be 79%; in [4], 51%.
As to `O=C(O)Cn1c(=O)c2sccc2n(Cc2ccc(Br)cc2F)c1=O`, the Lowering result in the assay with Rattus norvegicus [7] and in the assay with Rattus norvegicus [8] was “Not significant” in each case. Further, the inhibition stood at 68% in assay [3] and 43% in assay [4].
In the case of `O=C(O)CN1C(=O)N(Cc2ccc(Cl)c(Cl)c2)Cc2ccccc21`, the Lowering entry in the assay with Rattus norvegicus [2] is “Not significant”; in the assay with Rattus norvegicus [9] it was 30%. In addition, the inhibition is 53% in assay [3] and 31% in assay [4].
Take `O=C(O)Cn1cnc2ccc(Br)cc2c1=O`: the Lowering result with Rattus norvegicus [10] and in the assay on Rattus norvegicus [12] was “Not significant” in each case. This compound also yielded an inhibition in assay [11] of 32%.
For `Cc1ccc2c(c1)c(=O)n(CC(=O)O)c(=O)n2Cc1ccc(Cl)c(Cl)c1`, the Lowering is recorded as 76% in the assay on Rattus norvegicus [13] and 65% in the assay on Rattus norvegicus [14]. For the same compound, the inhibition in [3] is 80%; in assay [4], 40%.
Consider `O=C(O)Cn1c(=O)c2cc(Cl)ccc2n(Cc2ccc(Br)cc2F)c1=O`, for which the inhibition in [3] was determined as 80%; in [4], 51%. Also, the Lowering came out at 78% in the assay on Rattus norvegicus [15] and 47% in the assay on Rattus norvegicus [16].
`O=C(O)Cn1c(=O)n(Cc2ccc(Cl)c(Cl)c2)c(=O)c2cc(Cl)ccc21`: the Lowering in the assay with Rattus norvegicus [17] is recorded as 38%; with Rattus norvegicus [18], 68%. Also, the results for the inhibition in [3] and in assay [4] were 88% and 64%, respectively.
On to `O=C(O)CN1CN(Cc2ccc(Br)cc2F)c2ccc(Cl)cc2C1=O`, for which the Lowering entry in the assay with Rattus norvegicus [2] is “Not significant”; in the assay with Rattus norvegicus [19], 38%. The values for the inhibition in [3] and in [4] were 51% and 23%, respectively.
For the compound `O=C(O)Cn1c(=O)c2ccccc2n(Cc2ccc(Br)cc2F)c1=O`, the Lowering in the assay on Rattus norvegicus [20] worked out at 54%; in the assay with Rattus norvegicus [21] it was 58%. The inhibition is 71% in assay [3] and 34% in assay [4].
`O=C(O)Cn1c2ccc([N+](=O)[O-])cc2c(=O)n1Cc1ccc(Cl)c(Cl)c1`: the inhibition stood at 41% in [22] and 27% in [23]. Besides, the Lowering entry in the assay on Rattus norvegicus [24] and in the assay with Rattus norvegicus [25] was “Not significant” each time.

What is called inhibition is the change of the read-out against control, counted positive when it falls. Read a low inhibition as a response near the control.
